Values after ≈ are worked out from the molar mass of the structure shown.
Legend:
[1] = Inhibition of Saccharomyces cerevisiae alpha-glucosidase using p-nitrophenyl alpha-D-glucoside as substrate preincubated for 0.5 hrs followed by substrate addition measured after 1 hr by colorimetric method
Outline: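 Enzyme (0.4 U/mL) and compound preincubated 0.5 h at 37 °C in 50 mM K2HPO4−KH2PO4 buffer, final DMSO 10%; p-nitrophenyl α-D-glucoside (3 mM) added, further 1 h at 37 °C; terminated with 0.1 M Na2CO3, A405 read immediately as relative hydrolysis rate; IC50 determined; acarbose positive control.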

Bacillus subtilis = experiment: Antibacterial activity against Bacillus subtilis TISTR 008 by 2-fold serial dilution method; assay type: functional
Staphylococcus aureus = experiment: Antibacterial activity against Staphylococcus aureus TISTR 1466 by 2-fold serial dilution method; assay type: functional
Saccharomyces cerevisiae = experiment: Inhibition of Saccharomyces cerevisiae alpha-glucosidase using p-nitrophenyl alpha-D-glucoside as substrate at 100 uM preincubated for 0.5 hrs followed by substrate addition measured after 1 hr by colorimetric method relative to control
Outline: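 Test compound at 100 μM; enzyme (0.4 U/mL) preincubated with compound 0.5 h at 37 °C in 50 mM K2HPO4−KH2PO4 buffer, 10% DMSO final; reaction started with p-nitrophenyl α-D-glucoside (3 mM), 1 h at 37 °C; stopped with 0.1 M Na2CO3; absorbance read at 405 nm; percent inhibition.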

Salmonella typhimurium = experiment: Antibacterial activity against Salmonella typhimurium TISTR 292 by 2-fold serial dilution method; assay type: functional, Salmonella enterica subsp. enterica serovar Typhimurium
Bacillus cereus = experiment: Antibacterial activity against Bacillus cereus TISTR 688 by 2-fold serial dilution method; assay type: functional
Escherichia coli = experiment: Antibacterial activity against Escherichia coli TISTR 780 by 2-fold serial dilution method; assay type: functional
Pseudomonas aeruginosa = experiment: Antibacterial activity against Pseudomonas aeruginosa TISTR 884 by 2-fold serial dilution method; assay type: functional

Compound	IC50 [1] [µM]	MIC (Bacillus subtilis) [µg/mL]	MIC (Staphylococcus aureus) [µg/mL]	inhibition (Saccharomyces cerevisiae) [%]	MIC (Salmonella typhimurium; Salmonella enterica) [µg/mL]	MIC (Bacillus cereus) [µg/mL]	MIC (Escherichia coli) [µg/mL]	MIC (Pseudomonas aeruginosa) [µg/mL]	MIC (Salmonella typhimurium; Salmonella enterica subsp. enterica serovar Typhimurium) [µg/mL]
CC(C)=CCC/C(C)=C\CC1(C/C=C(\C)CCC=C(C)C)C(=O)C(O)=Cc2oc3cc(O)cc(O)c3c(=O)c21 (stereo not drawn)	55.3	8 (≈ 15 µM)	64 (≈ 120 µM)	75.8	64 (≈ 120 µM)	8 (≈ 15 µM)	64 (≈ 120 µM)	128 (≈ 240 µM)	–
COc1c(O)cc2oc3cc4c(c(O)c3c(=O)c2c1C/C=C(\C)CCC=C(C)C)C=CC(C)(C)O4	18.6	64 (≈ 134 µM)	128 (≈ 269 µM)	71.7	128 (≈ 269 µM)	64 (≈ 134 µM)	64 (≈ 134 µM)	128 (≈ 269 µM)	–
COc1cc2oc3cc(O)c4c(c3c(=O)c2c(O)c1CC=C(C)C)C=CC(C)(C)O4	–	128 (≈ 313 µM)	128 (≈ 313 µM)	50.8	128 (≈ 313 µM)	128 (≈ 313 µM)	> 128	128 (≈ 313 µM)	–
COc1cc2oc3cc(OC)c(CC=C(C)C)c(O)c3c(=O)c2c(CC=C(C)C)c1O	–	128 (≈ 302 µM)	> 128	56.4	128 (≈ 302 µM)	128 (≈ 302 µM)	> 128	128 (≈ 302 µM)	–
COc1cc2oc3cc4c(c(O)c3c(=O)c2c(CC=C(C)C)c1OC)C=CC(C)(C)O4	26.2	128 (≈ 303 µM)	> 128	62.2	64 (≈ 151 µM)	128 (≈ 303 µM)	> 128	128 (≈ 303 µM)	–
COc1c(O)cc2oc3cc4c(c(O)c3c(=O)c2c1CC=C(C)C)C=CC(C)(C)O4 [MANGOSTANIN]	34.6	8 (≈ 19.6 µM)	64 (≈ 157 µM)	70.1	128 (≈ 313 µM)	4 (≈ 9.79 µM)	> 128	128 (≈ 313 µM)	–
COc1cc2oc3cc(O)c(OC)c(CC=C(C)C)c3c(=O)c2c(O)c1CC=C(C)C	8.7	4 (≈ 9.42 µM)	> 128	73.1	128 (≈ 302 µM)	16 (≈ 37.7 µM)	> 128	128 (≈ 302 µM)	–
COc1c(O)c(CC=C(C)C)c2oc3cc(O)c(CC=C(C)C)c(O)c3c(=O)c2c1CC=C(C)C	–	32 (≈ 66.9 µM)	> 128	–	128 (≈ 267 µM)	32 (≈ 66.9 µM)	> 128	128 (≈ 267 µM)	–
CC(C)=CCC/C(C)=C\CC1(CC=C(C)C)C(=O)C(O)=Cc2oc3cc(O)cc(O)c3c(=O)c21 (stereo not drawn) [GARCINIANONE B]	11.7	2 (≈ 4.31 µM)	64 (≈ 138 µM)	69.1	64 (≈ 138 µM)	2 (≈ 4.31 µM)	64 (≈ 138 µM)	128 (≈ 276 µM)	–
CC(C)=CCC/C(C)=C/CC1(C/C=C(\C)CCC=C(C)C)C(=O)C(O)=Cc2oc3cc(O)cc(O)c3c(=O)c21 (stereo not drawn)	36.4	8 (≈ 15 µM)	> 128	62.9	64 (≈ 120 µM)	8 (≈ 15 µM)	> 128	128 (≈ 240 µM)	–
COc1c(O)cc2oc3cc(O)c(CC=C(C)C)c(O)c3c(=O)c2c1CC=C(C)C [MANGOSTIN]	7.8	8 (≈ 19.5 µM)	64 (≈ 156 µM)	72	64 (≈ 156 µM)	8 (≈ 19.5 µM)	64 (≈ 156 µM)	128 (≈ 312 µM)	–
CC(C)=CCC/C(C)=C/CC1(CC=C(C)C)C(=O)C(O)=Cc2oc3cc(O)cc(O)c3c(=O)c21 (stereo not drawn) [GARCINIANONE A]	34	2 (≈ 4.31 µM)	64 (≈ 138 µM)	66.7	64 (≈ 138 µM)	4 (≈ 8.61 µM)	64 (≈ 138 µM)	128 (≈ 276 µM)	–
COc1cc2c(=O)c3c(O)c4c(cc3oc2cc1O)OC(C)(CCC=C(C)C)C=C4 (stereo not drawn)	–	64 (≈ 157 µM)	> 128	–	128 (≈ 313 µM)	32 (≈ 78.3 µM)	> 128	128 (≈ 313 µM)	–
COc1cc2c(=O)c3c(O)c(C/C=C(\C)CCC=C(C)C)c(O)cc3oc2cc1O [COWAXANTHONE]	–	64 (≈ 156 µM)	> 128	–	128 (≈ 312 µM)	64 (≈ 156 µM)	> 128	128 (≈ 312 µM)	–
GENTAMICIN	–	–	–	–	–	–	0.25	2	0.125
COc1cc2oc3cc4c(c(O)c3c(=O)c2c(CC=C(C)C)c1O)C=CC(C)(C)O4	–	128 (≈ 313 µM)	> 128	–	128 (≈ 313 µM)	128 (≈ 313 µM)	> 128	128 (≈ 313 µM)	–
CC(C)=CCCC1(C)C=Cc2c(c(O)cc3oc4cc5c(c(O)c4c(=O)c23)C=CC(C)(C)O5)O1 (stereo not drawn)	–	128 (≈ 278 µM)	> 128	–	64 (≈ 139 µM)	64 (≈ 139 µM)	> 128	128 (≈ 278 µM)	–
CN[C@H](CC(C)C)C(=O)N[C@H]1C(=O)N[C@@H](CC(N)=O)C(=O)N[C@H]2C(=O)N[C@H]3C(=O)N[C@H](C(=O)N[C@H](C(=O)O)c4cc(O)cc(O)c4-c4cc3ccc4O)[C@H](O)c3ccc(c(Cl)c3)Oc3cc2cc(c3O[C@@H]2O[C@H](CO)[C@@H](O)[C@H](O)[C@H]2O[C@H]2C[C@](C)(N)[C@H](O)[C@H](C)O2)Oc2ccc(cc2Cl)[C@H]1O [VANCOMYCIN]	–	0.25 (≈ 0.173 µM)	0.25 (≈ 0.173 µM)	–	–	0.25 (≈ 0.173 µM)	–	–	–
C[C@H]1O[C@H](O[C@H]2[C@H](O)[C@@H](O)[C@@H](O[C@H]3[C@H](O)[C@@H](O)C(O)O[C@@H]3CO)O[C@@H]2CO)[C@H](O)[C@@H](O)[C@@H]1N[C@H]1C=C(CO)[C@@H](O)[C@H](O)[C@H]1O (stereo partly drawn) [ACARBOSE]	8	–	–	–	–	–	–	–	–
COc1cc2oc3cc(OC)c(OC)c(CC=C(C)C)c3c(=O)c2c(O)c1CC=C(C)C	–	128 (≈ 292 µM)	128 (≈ 292 µM)	53.8	128 (≈ 292 µM)	> 128	64 (≈ 146 µM)	128 (≈ 292 µM)	–
COc1c(O)cc2oc3cc(O)cc(O)c3c(=O)c2c1C/C=C(\C)CCC=C(C)C [RUBRAXANTHONE]	23.4	2 (≈ 4.87 µM)	> 128	71.2	64 (≈ 156 µM)	4 (≈ 9.75 µM)	64 (≈ 156 µM)	64 (≈ 156 µM)	–
COc1cc2oc3cc(O)c4c(c3c(=O)c2c(O)c1CC=C(C)C)CCC(C)(C)O4	–	–	128 (≈ 312 µM)	–	128 (≈ 312 µM)	128 (≈ 312 µM)	> 128	> 128	–

From ChEMBL document CHEMBL3421562, “Bioactive prenylated xanthones from the young fruits and flowers of Garcinia cowa” (J Nat Prod, 2015)
